Sampled rows, rich in hits. Any-hit rate of the full collection: about 2.8%.
GASC-1 inh: blocks human GASC-1 demethylase activity | actives 0.069% (n = 330,000) | inhibition, % at 2.35 µM | GST-JMJD2C(1-420) H3K9me3 demethylation, DELFIA europium;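 active = more than half of a compound's replicate wells show inhibition beyond 50%, single wells judged on their own value; inconclusive = some, but no more than half, of replicates pass 50% inhibition; inactive = no replicate passes 50% inhibition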;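 note: signal counts dimethyl H3K9 product captured on neutravidin plate; 0% = median of DMSO wells and 100% = 0.3 times that DMSO median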
Target sequence (Q9H3R0 1-420 limits assumed): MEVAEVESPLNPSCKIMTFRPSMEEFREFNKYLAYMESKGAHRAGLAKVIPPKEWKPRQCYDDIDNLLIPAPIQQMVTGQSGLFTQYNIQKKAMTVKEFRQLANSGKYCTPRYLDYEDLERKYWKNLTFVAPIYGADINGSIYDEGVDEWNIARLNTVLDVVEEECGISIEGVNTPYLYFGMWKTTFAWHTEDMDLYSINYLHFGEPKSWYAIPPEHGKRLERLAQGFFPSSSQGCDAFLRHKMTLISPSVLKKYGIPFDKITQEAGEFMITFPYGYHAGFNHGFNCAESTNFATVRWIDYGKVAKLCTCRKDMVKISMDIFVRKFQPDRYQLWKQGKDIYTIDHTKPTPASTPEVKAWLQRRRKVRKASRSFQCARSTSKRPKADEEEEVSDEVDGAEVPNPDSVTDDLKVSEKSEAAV
NR3A LBD binder: modulators (binders) of human NR3A ligand-binding domain | NR3A LBD differential scanning fluorimetry, Tm shift; 0% = protein alone, 100% = glycine-bound protein | Tm shift relative to glycine control, % at 25 µM | actives 2.5% (n = 340,000) | AID 1259313;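 active = melting temperature shift of at least 10% of the positive control shift, at one fixed dose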
T cell modulator: T cell immune modulators affecting CD8 T cell-vesicle binding | 2C CD8+ T cell-vesicle binding, flow cytometry; hits give low values | response (vesicle binding), % at 7 µM | AID 2052 | actives 0.068% (n = 330,000);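 active = response, share of CD8 T cells binding vesicles, and their 90th percentile fluorescence all below set limits, cut at about 80% in these data, passing the limit was not always enough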;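 note: values below 100% mean blocked vesicle binding to the CD8+ T cells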
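Material: 2C TCR transgenic mouse naive CD8+ T cells, MACS-purified. Also added: QL9-charged Drosophila Ld/ICAM-1/B7-1 vesicles. Timing: binding 1.5 h at 37 °C. Measured by: high-throughput flow cytometry with anti-B7-1 and anti-CD8 staining. Read-out: percent CD8+ FL2 mean versus row control. Controls: Unloaded micro-vesicles (low), QL9 vesicles with 0.7% DMSO (high).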
Rtt109 HAT inh: inhibitors of Candida albicans Rtt109/Vps75 histone acetyltransferase; Q5AAJ8; purified Rtt109/Vps75, ThioGlo CoA-SH fluorescence, 4 h; inhibition, % at 34.9 µM; actives 0.16% (n = 330,000);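 active = inhibition of at least 50% in every replicate; inconclusive = best replicate reaches 50% inhibition but some replicates fall short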
* = called active by the depositor; i = inactive; ? = inconclusive; nt = no result given.

SMILES	GASC-1 inh	NR3A LBD binder	T cell modulator	Rtt109 HAT inh
O=C(O)c1ccc2c(=O)n3c(nc2c1)/C(=C/c1cccc(O)c1)CC3	-11	1	329	-2
O=C(Nc1cccc(Cl)c1)C1COc2ccccc2O1 (stereo unspecified)	4	-1	180	-3
Cc1ccc(CSc2nnc(-c3ccc(NS(=O)(=O)c4ccccc4)cc3)o2)cc1	5	16*	228	8
COc1cccc(Nc2nc(-c3sc(C)nc3C)cs2)c1	18	12*	94	-1
COc1ccc(NC(=O)CSc2nc3ccc(Nc4nc(N5CCOCC5)nc(N5CCOCC5)n4)cc3s2)cc1	-9	2	399	-2
COc1ccc(Cc2nnc(SCC(=O)N(C)CC(=O)Nc3ccc(C)cc3)o2)cc1	-8	4	477	0
COc1cccc(C(=O)N/N=C/c2cn[nH]c2-c2ccc(OC)cc2OC)c1	11	-1	303	4
Cc1ccc(-c2cc(-c3ccccc3[N+](=O)[O-])[nH]n2)c(O)c1	-11	2	150	0
Cc1ccc(NC(=O)Nc2ccc(F)c(Cl)c2)cc1	?	32*	226	-4
CCOC(=O)c1c(N)n(-c2ccc(N)cc2)c2nc3ccccc3nc12	8	0	86	nt
NS(=O)(=O)c1ccc(CCNC(=O)COC(=O)CCSc2ccc(Cl)cc2)cc1	-15	0	250	-5
CCCc1nc2ccccc2c(C(=O)OCC(=O)Nc2ccc(S(=O)(=O)N3CCOCC3)cc2)c1CC	6	18*	420	20
CN(CCc1ccccc1)C(=O)c1ccc(NC(=O)Cc2cccc(NC(=O)C3CCN(S(=O)(=O)c4cccc([N+](=O)[O-])c4)CC3)c2)cc1	nt	10*	nt	-2
CCOc1ccc(OCCSc2nc3ccccc3o2)cc1	-3	21*	272	-4
O=[N+]([O-])c1ccc(N2CCN(S(=O)(=O)c3cnc[nH]3)CC2)cc1	-1	10*	291	-1
CC[C@]1(C(=O)OC)[C@H]2C(=O)N(Cc3ccccc3)C(=O)[C@H]2[C@H]2CN=C(SCC3CC3)N21	nt	2	nt	-1
Clc1ccc(-n2ncc3c(NCc4ccc5c(c4)OCO5)ncnc32)cc1	6	12*	302	-9
COc1cc(NC(=O)CN2CCN(c3ccccc3F)CC2)c(C)cc1[N+](=O)[O-]	-2	15*	260	7
CCCCOc1ccc(C(=O)NCC(=O)N2CC=C(c3ccccc3)CC2)cc1	3	1	84	0
O=C(COC(=O)c1nc(Cl)ccc1Cl)c1ccccc1Cl	1	-2	154	-17
O=[N+]([O-])c1cc(Cl)cc2c1nc(NCCO)c1ccccc12	-3	13*	111	-1
Cc1ccc(NC(=S)N/N=C/c2c(C)[nH]c3ccccc23)cc1	1	22*	504	12
O=C1N=c2ccccc2=C1c1sc(Nc2cccc(O)c2)nc1O	-3	25*	277	4
COc1ccc(C2CC(c3cccc(C(F)(F)F)c3)=NN2c2ccc(S(N)(=O)=O)cc2)cc1 (stereo unspecified)	nt	28*	nt	-4
CCOc1cc(NC(=S)NCCOC)c(OCC)cc1NC(=O)c1cccs1	69*	3	221	nt
SMILES	GASC-1 inh	NR3A LBD binder	T cell modulator	Rtt109 HAT inh
Cc1cccc(C(=O)OC(C)C(=O)Nc2ccc(S(=O)(=O)Nc3ncccn3)cc2)c1C (stereo unspecified)	4	-1	291	7
Cc1sc(NC(=O)c2sc3nc4c(C)cccc4cc3c2N)c(C#N)c1C	0	19*	470	nt
C/C(=N\NC(=O)c1nnn(-c2nonc2N)c1CSc1ccc(Cl)cc1)c1ccco1	6	-2	342	-1
Cc1ccnc(NS(=O)(=O)c2ccc(NC(=O)Cc3ccc(Br)cc3)cc2)n1	-1	1	227	-2
CCOc1ccc(-c2c(C(=O)N/N=C/c3cccc(Br)c3)nnn2-c2nonc2N)cc1	1	17*	195	-2
Cc1ccc2nc(C3CCCN(C(=O)NCc4ccccc4)C3)[nH]c2c1 (stereo unspecified)	1	16*	280	9
CC(C)CC1Nc2ccc(C(=O)NCCCN3CCCCC3C)cc2NC1=O (stereo unspecified)	-9	4	512	2
O=C(NNc1ccccc1Br)C(O)(c1cccc(C(F)(F)F)c1)c1cccc(C(F)(F)F)c1	5	32*	260	-13
O=C(CNC(=O)c1ccc(Br)o1)NNC(=O)COc1ccccc1Cl	2	1	251	-3
COc1ccc(S(=O)(=O)NCCS(=O)(=O)N2CCN(c3ccccc3)CC2)cc1	-4	19*	361	-5
COC(=O)c1sc(NC(=O)c2c(C)noc2C)nc1C	-4	-26	291	-1
COc1cc(/C=N\NC(=O)c2sc(N)nc2C)cc(OC)c1OC	-12	17*	177	6
CN(C)c1ccc(NC(=O)c2ccc(N3CCOCC3)nc2)cc1	-5	1	103	-1
COc1ccc(NC(=S)NC(NC(=O)c2ccc(Cl)cc2Cl)C(Cl)(Cl)Cl)c([N+](=O)[O-])c1 (stereo unspecified)	-3	11*	153	38
Cc1ccc(S(=O)(=O)N2C(=O)CCC2C(=O)N2CCCCC2)cc1 (stereo unspecified)	-3	-1	332	-3
CC(NC(=O)COC(=O)c1cc(NS(=O)(=O)c2ccc(Cl)c([N+](=O)[O-])c2)ccc1O)C1CC2CCC1C2 (stereo unspecified)	4	13*	229	0
O=C(CSc1nc(Nc2ccccc2)nc(N2CCOCC2)n1)Nc1ccccc1Cl	6	-5	396	nt
COc1ccccc1/C=C/C(=O)OCC(=O)c1c[nH]c2ccccc12	-1	11*	159	-9
CCOC(=O)NC(=O)/C(N=Nc1ccc(C(F)(F)F)cc1)=C(\C)O	-3	154*	86	3
COc1cccc(CNc2ccc3[nH]c(=O)[nH]c3c2)c1OCc1ccccc1F	-2	-6	113	-6
O=C(COc1ccccc1Cl)Nc1ccc2oc(=O)ccc2c1	1	2	547	7
COc1ccc(N2C(=O)C3C4C=CC(c5ccccc5)(C3C2=O)C2C(=O)N(c3ccc(OC)cc3)C(=O)C42)cc1 (stereo unspecified)	0	12*	226	12
COc1ccc(CNC(=O)COC(=O)C2(C)CC2(Cl)Cl)cc1 (stereo unspecified)	-1	0	330	5
O=c1oc2ccccc2nc1/C=C(\O)c1ccccc1	-3	1	390	nt
C=CCn1c(N)c(-c2nc3ccccc3n2C)sc1=S	50*	1	325	-3
SMILES	GASC-1 inh	NR3A LBD binder	T cell modulator	Rtt109 HAT inh
COc1ccc(CC(=O)Nc2cccc(C(=O)Nc3ccccc3C(=O)O)c2)cc1OC	-5	-6	515	2
O=C(Nc1ccc(F)cc1)c1cccc(N2C(=O)C3C4C=CC(C4)C3C2=O)c1 (stereo unspecified)	-9	18*	i	1
COc1ccccc1C(=O)NC(=O)COC(=O)CCOc1cc(C)ccc1C	-4	-5	225	1
O=C(COc1cccc(NC(=O)c2cccs2)c1)c1ccc(F)cc1	-16	13*	383	-4
CCC1(C(=O)NC(=Nc2ccccc2)Nc2ccccc2)CCOC1=O (stereo unspecified)	nt	0	nt	1
COc1ccc(Nc2nc(Cl)nc(NCc3ccco3)n2)c(OC)c1	0	1	314	-11
O=C(Nc1nc(-c2ccccc2)cs1)c1cccc([N+](=O)[O-])c1	3	24*	530	-4
